{"data": "Measurements of several laboratories", "SIRT6": "NAD-dependent protein deacylase sirtuin-6 (SIRT6, Homo sapiens, UniProt Q8N6T7)", "Cacna1b": "Voltage-dependent N-type calcium channel subunit alpha-1B (Cacna1b, Rattus norvegicus, UniProt Q02294)", "note": "Compare with care: the assays were run in different laboratories."}
{"Compound": "CC/C(=N\\NC(=O)NCc1cccc(O)c1)c1ccc(O)c(C)c1O", "target": "ALK tyrosine kinase receptor (ALK, Homo sapiens, UniProt Q9UM73)", "read-out": "enzyme activity", "action": "inhibitor", "tested at": "0.1 µM", "inhibition [%]": 1}
{"Compound": "Ic1cccc2cnccc12", "target": "Poly [ADP-ribose] polymerase 2 (PARP2, Homo sapiens, UniProt Q9UGN5)", "read-out": "enzyme activity", "action": "inhibitor", "tested at": "10 µM", "inhibition [%]": 40}
{"Compound": "O=C(Nc1ccc(S(=O)(=O)N2CCC(Cl)CC2)cc1)c1ccc([N+](=O)[O-])o1", "target": "Voltage-dependent L-type calcium channel subunit alpha-1C (Cacna1c, Rattus norvegicus, UniProt P22002)", "read-out": "ligand displacement", "method": "radioligand", "tested at": "10 µM", "inhibition [%]": 24}
{"Compound": "NC(=O)c1ccc(C(=O)NOCc2ccccc2Br)cc1", "target": "SIRT6", "read-out": "enzyme activity", "action": "inhibitor", "method": "fluorescence", "tested at": "100 µM", "inhibition [%]": 79.7}
{"Compound": "O=C(c1ccc(F)cc1)N(Cc1ccccc1)C1CCCCC1", "target": "Cacna1b", "read-out": "cell-free assay", "tested at": "10 µM", "inhibition [%]": 5}
{"Compound": "NC(=O)c1ccc(C(=O)NOCc2ccc(Oc3ccccc3)cc2)cc1", "target": "SIRT6", "read-out": "enzyme activity", "action": "inhibitor", "method": "fluorescence", "tested at": "100 µM", "inhibition [%]": 89.1}
{"Compound": "C/C(=C\\C(=O)OCCCCCCCCC(=O)O)C[C@@H]1OC[C@H](C[C@@H]2O[C@H]2[C@@H](C)[C@H](C)O)[C@@H](O)[C@H]1O", "target": "C-C chemokine receptor type 5 (CCR5, Homo sapiens, UniProt P51681)", "read-out": "calcium signal", "action": "antagonist", "cell line": "U87/CD4/CCR5", "tested at": "20 µM", "inhibition [%]": 76}
{"Compound": "CCN(Cc1ccccc1C(F)(F)F)C(=O)C1CCN(S(=O)(=O)c2ccc3[nH]ncc3c2)CC1", "target": "Cacna1b", "read-out": "ligand displacement", "method": "radioligand", "tested at": "10 µM", "inhibition [%]": 2}
{"Compound": "COc1ccc(CONC(=O)c2ccc(C(N)=O)cc2)cc1", "target": "SIRT6", "read-out": "enzyme activity", "action": "inhibitor", "method": "fluorescence", "tested at": "100 µM", "inhibition [%]": 78.2}
